Measured values of several laboratories.
FLT3: Receptor-type tyrosine-protein kinase FLT3 (FLT3, Homo sapiens, UniProt P36888)
MTNR1A: Melatonin receptor type 1A (MTNR1A, Homo sapiens, UniProt P48039)

| SMILES | target | assay | conditions | measurement | result |
| --- | --- | --- | --- | --- | --- |
| Cc1cc(Nc2cc3ncccc3c(N[C@@H]3C[C@H]4CC[C@@H](C3)N4CCC#N)n2)n[nH]1 | FLT3 | binding, competition with immobilised ligand |  | Kd | 0.04 µM |
| COC(=O)c1ccc(CSc2nnc(C3CC3)[nH]2)cc1 | MTNR1A | cAMP, agonist, luciferase |  | EC50 | 0.777 µM |
| CC(C)Nc1ccnc(Nc2cccc(-c3cnccn3)c2)n1 | FLT3 | enzyme activity, inhibitor |  | IC50 | 0.011 µM |
| COc1ccc2ncn(CCNC(C)=O)c2c1 | MTNR1A | cAMP, agonist, TR-FRET |  | EC50 | 1.12 µM |
| COc1ccc(Br)c(CNc2cccnc2)c1 | MTNR1A | cell-free assay |  | Ki | 0.347 µM |
| COc1cc2c(CCNC(C)=O)c[nH]c2cc1I | MTNR1A | GTPγS binding, agonist, radiometric | cell membranes | EC50 | 0.01 µM |
| c1ccc(-c2cccc(Nc3nccc(NC4CCCCC4)n3)c2)nc1 | FLT3 | enzyme activity, inhibitor |  | IC50 | 1.71 µM |
| Cc1cnc(-c2ccc(-c3ccc(NC(=O)Nc4c(F)cc(F)cc4F)cc3F)c3c2C(=O)NC3)[nH]1 | Tyrosine-protein kinase receptor Tie-1 (TIE1, Homo sapiens, UniProt P35590) | binding, competition with immobilised ligand |  | Kd | 0.018 µM |
| NC(=O)c1ccc(Nc2nccc(NC3CCCCC3)n2)cc1 | FLT3 | enzyme activity, inhibitor |  | IC50 | 0.014 µM |
| Cc1cc2nc3c(=O)[nH]c(=O)nc-3n(C[C@H](O)[C@H](O)[C@H](O)COP(=O)(O)OP(=O)(O)OC[C@H]3O[C@@H](n4cnc5c(N)ncnc54)[C@H](O)[C@@H]3O)c2cc1C | Annexin A7 (Homo sapiens, UniProt P20073) | binding | lysate | Kd | 0.03 µM |
| CCc1ccc2scc(CCNC(C)=O)c2c1 | MTNR1A | β-arrestin recruitment, agonist |  | EC50 | 0.012 µM |
| COc1ccc(CN(C)C(=O)c2cc(F)c[nH]2)cc1O | MTNR1A | cAMP, agonist, luciferase |  | EC50 | 0.0211 µM |
